# An excerpt weighted towards active compounds, which were near 2.3% of everything screened.
# OXTR potentiate: human OXTR potentiation | P30559 | CHO-OTR cells, Fluo-8 calcium fluorescence, potentiator mode; 0% = oxytocin EC15, 100% = EC100 | activation, % at 3 µM | 320,000 tested, 0.061% active;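 active = activation above that plate's cutoff, the mean activation of tested compounds plus 3 SD, cut at about 6.6% in these data, passing the limit was not always enough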;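 also: 100% uses oxytocin at 75 nM as the full agonist control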
#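 Assay system: CHO cell line stably expressing human OTR | Also added: Oxytocin at about EC15, sub-maximal agonist stimulus | Times: Compound 6 min at room temperature before oxytocin, 100 s read | Measured by: Fluo-8 intracellular calcium fluorescence, ex 470-495, em 515-575 nm | Controls: EC15 oxytocin alone as 0%, 75 nM oxytocin as 100%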
# V1R ag counter: V1a receptor agonism, counter-screen for OXTR agonists; CHO-V1R cells, Fluo-8 calcium fluorescence, agonist mode; 0% DMSO, 100% 3 nM vasopressin; AID 2797; activation, % at 3 µM; 320,000 tested, 0.25% active;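 active = activation above the mean activation of all tested compounds plus 3 SD, per screening run, cut at about 20% in these data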;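 also: signal is peak over basal fluorescence ratio across a 100 second FLIPR read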
# TAAR1 antag: human TAAR1 antagonism; Q96RJ0; 360,000 tested, 1.5% active; inhibition, % at 3 µM; CHO RD-HGA16 TAAR1, Fluo-8 calcium fluorescence, antagonist;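 active = inhibition above a per-plate cutoff, the mean inhibition of test compounds on that plate plus 3 SD, cut at about 49% in these data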;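 also: 0% = DMSO plus EC80 beta-PEA response and 100% = DMSO alone without agonist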
# Target sequence (Q96RJ0 whole entry, looked up): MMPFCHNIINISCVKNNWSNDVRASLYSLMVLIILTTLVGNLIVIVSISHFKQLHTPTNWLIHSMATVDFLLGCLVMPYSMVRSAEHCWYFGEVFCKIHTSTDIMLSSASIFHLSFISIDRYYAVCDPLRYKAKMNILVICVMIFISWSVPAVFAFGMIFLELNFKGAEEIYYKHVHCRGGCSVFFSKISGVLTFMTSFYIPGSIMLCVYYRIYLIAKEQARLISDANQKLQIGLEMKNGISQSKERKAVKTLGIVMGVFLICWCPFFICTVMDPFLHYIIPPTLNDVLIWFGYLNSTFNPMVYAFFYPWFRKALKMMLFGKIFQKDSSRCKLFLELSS
#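 Material: RD-HGA16 CHO cells with stable hTAAR1 and Gα16; Dosing: single nominal final test compound concentration of 3 µM; Schedule: seeding 17-24 h prior, 75-min 37 °C, 30-min RT dye loading; Detection: kinetic Fluo-8 calcium fluorescence measurement; Measure: % inhibition from peak post-agonist over basal fluorescence ratio; Benchmarks: vehicle and agonist controls.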
# TAAR1 ag: human TAAR1 agonism. Q96RJ0. activation, % at 3 µM. CHO RD-HGA16 TAAR1, Fluo-8 calcium fluorescence; vehicle wells 0%, saturating PEA agonist 100%. 360,000 tested, 0.99% active;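 active = activation above the mean activation of all test compounds in the run plus 3 SD, cut at about 38% in these data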
#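 Benchmarks: low control DMSO, high control PEA (EC100); System: CHO RD-HGA16 cells carrying human TAAR1 plus Gα16; Detection: Fluo-8 fluorescence, 5 s baseline then 140 s kinetic read; Schedule: 17-24 h plating, Fluo-8 75 min 37 °C, 30 min RT; Read-out basis: % activation from peak over basal fluorescence ratio, DMSO-to-PEA scaled.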
# OXTR agonist: activates the human oxytocin receptor. P30559. 320,000 tested, 0.32% active. activation, % at 3 µM. AID 2435. CHO-OTR cells, Fluo-8 calcium fluorescence; normalized: DMSO 0%, oxytocin 100%;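 active = activation above the mean of all tested compounds plus 3 SD, cutoff set per screening run, cut at about 20% in these data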;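 also: peak over basal fluorescence ratio from a 100 s FLIPR kinetic read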
# Numbers without * were called inactive; / = no result shown.
SMILES,OXTR potentiate,V1R ag counter,TAAR1 antag,TAAR1 ag,OXTR agonist
CC(=NNC(=O)c1ccncc1)c1ccccc1O,/,/,2,2,/
c1cc(-c2cc3nc(NCC4CC4)ccn3n2)ccc1OCCN1CCOCC1,/,/,42,9,/
CCCCC(=O)Nc1ncc(S(=O)(=O)c2ccc([N+](=O)[O-])cc2)s1,-10,16,0,55*,16
Nc1nc(-c2ccccc2)cn1N,-12,0,7,11,0
Cc1ccc(NC(=O)COc2ccccc2C#N)cc1S(=O)(=O)N1CCCCCC1,-9,3,52*,8,1
NC(=O)c1ccsc1NC(=O)COC(=O)Cc1cccc2ccccc12,-31,9,73*,34,11
O=C(O)C1=CC[C@@H](c2ccc(Cl)cc2)N(S(=O)(=O)c2ccc(Cl)cc2)[C@H]1c1cccc(Cl)c1,-20,-1,64*,6,-2
O=C1CSC(=S)N1,6,1,2,0,1
O=C(Nc1ccc(-c2ccccc2)cc1)c1ccc2c(c1)S(=O)(=O)c1ccccc1C2=O,-11,0,15,9,0
O=C(Nc1sc2c(c1C(=O)NCCO)CCCC2)c1ccco1,-3,3,5,-2,0
O=c1[nH]c2ccccc2nc1/C=C(\O)c1cccs1,-15,29*,9,28,23*
CC(C)(C)c1ccc(C(=O)Nc2ccccc2NC(=O)c2ccco2)cc1,-12,-1,49*,6,-2
O=C(C1CCCN(c2ncnc3c2nc2n3CCCCC2)C1)N1CCN(c2ccc(Cl)cc2)CC1 (stereo not drawn),-20,3,77*,38*,3
O=C(CCSCCC(=O)NN=Cc1ccccc1O)NN=Cc1ccccc1O,/,/,48,44*,/
N#Cc1c(-c2ccc(Br)cc2)cc(-c2cccnc2)nc1N,-4,1,1,-1,-1
CCN1/C(=C/C=C/c2oc3ccc4ccccc4c3[n+]2CC)Oc2ccc3ccccc3c21,-6,45*,/,/,39*
O=C(COc1ccc(C(=O)c2ccc(F)cc2)cc1)Nc1cccc(S(=O)(=O)N2CCOCC2)c1,-11,9,62*,12,12
CCOC(=O)C(Cc1ccc(NC(=O)/C(=C/c2ccc(OC(C)=O)cc2)NC(C)=O)cc1)N1C(=O)c2ccccc2C1=O (stereo not drawn),-21,1,49*,11,0
C=CCSc1nc(C)c(CC=C)c(=O)[nH]1,-4,1,-13,9,0
CCOC(=O)C1=CCC(c2ccc(C)cc2)N(S(=O)(=O)c2ccc(C)cc2)C1 (stereo not drawn),/,/,-16,0,/
COc1ccc(F)cc1S(=O)(=O)NCCCn1ccnc1,-9,0,-8,1,0
Cc1ccc(NC(=O)CSc2nn(-c3ccccc3)c(=S)s2)cc1S(=O)(=O)N(C)C,-9,10,51*,10,10
CCN(CC)S(=O)(=O)c1ccc(Cl)c(C(=O)Nc2ccc(Cl)cc2[N+](=O)[O-])c1,-13,5,34,3,6
COc1ccc(N(C)S(=O)(=O)c2cccc(C(=O)Nc3ccc4c(c3)OCCO4)c2)cc1,-2,-1,36,4,-2
COc1ccc(-c2nnc(SCC(=O)N3CCc4ccccc4C3)o2)cc1,-5,3,-13,23,3
SMILES,OXTR potentiate,V1R ag counter,TAAR1 antag,TAAR1 ag,OXTR agonist
Cc1ccc(/C=N/NC(=O)c2c(C)nc3ccc(Cl)cn23)cc1,/,/,-4,0,/
OC[C@@H]1CN(Cc2ccc(-c3ccccc3)cc2)C[C@H](n2cnc3c(Nc4ccccc4)ncnc32)O1,/,/,51*,11,/
C#C[C@]1(O)CC[C@H]2[C@@H]3CCC4=Cc5oncc5C[C@]4(C)[C@H]3CC[C@@]21C,-9,2,71*,38*,2
O=C1NC(Cc2ccccc2)c2nc3cc(Cl)ccc3c(=O)n2-c2ncccc21 (stereo not drawn),/,/,5,3,/
O=C1[C@H]2[C@@H](c3ccccc3)N[C@]3(CCCN(Cc4ccc(C(F)(F)F)cc4)C3=O)[C@H]2C(=O)N1Cc1ccccc1,/,/,50*,12,/
NS(=O)(=O)c1ccc(NC(=O)COC(=O)c2ccc([N+](=O)[O-])s2)cc1,2,0,4,2,1
COc1cccc(N=Nc2ccc3cccnc3c2O)c1,-8,2,74*,37,5
CSC(=Nc1ccccc1)N=C(SCc1ccccc1)N(C)C,/,/,77*,10,/
C=CCC[C@H](Cc1ccc(F)cc1)C(=O)OC[C@@H](Cc1c[nH]c2ccccc12)NC(=O)[C@H](CC=C)CC(=O)N(CCO)Cc1ccccc1,-9,0,65*,14,0
Cc1ccc2cc(CN(Cc3ccc4c(c3)OCO4)Cc3nnnn3Cc3ccco3)c(=O)[nH]c2c1,-24,0,47,7,-1
NC(Cc1ccccc1)c1csc(Nc2ccc(C(F)(F)F)cn2)n1 (stereo not drawn),/,/,20,41*,/
CCC(CC)c1nnc(NC(=O)c2c(C)nn(Cc3ccccc3Cl)c2C)s1,-19,9,15,41*,8
Cc1cccc(NC(=S)N2CCN(S(=O)(=O)c3cccc(F)c3)CC2)c1,-20,0,22,9,1
Cc1nn(-c2ccccc2)c(C)c1NC(=O)COC(=O)c1ccc(Cl)c(S(N)(=O)=O)c1,-9,1,53*,13,1
O=C1NC(=S)S/C1=C\c1cc(Cl)cc(Cl)c1O,/,/,65*,40*,/
COc1ccc(/C=C/C(=O)OCC(=O)N2c3ccccc3CC2C)c(OC)c1 (stereo not drawn),/,/,-7,0,/
OCCC1CN(Cc2cccn2-c2ccccn2)CCN1Cc1ccccc1 (stereo not drawn),6,0,-10,0,1
Fc1ccc(-n2cc(-c3ccccc3)c3c(NN4CCOCC4)ncnc32)cc1,-6,3,18,8,6
Cc1ccc(NC(=O)Cc2nnc(SCC(=O)Nc3ccccc3)n2C)cc1,-6,0,-10,1,-1
COC(=O)c1c(C(=O)OC)c2ccccn2c1C(=O)c1ccc([N+](=O)[O-])cc1,-13,2,2,6,-2
CC(C)CNC(=O)COC(=O)c1c2c(nc3ccccc13)/C(=C\c1cccs1)CC2,/,/,50*,0,/
Cc1ccc(CNC(=O)c2cccc3c2C(=O)c2ccc(N4CCOCC4)cc2S3(=O)=O)cc1,-6,2,40,23,1
CC(C)(C)OC(=O)CNC(=O)c1nc[nH]c1C(=O)NCc1ccccc1,-11,1,4,9,2
Cc1[nH]c2ccccc2c1/C=C/c1nc2ccccc2c(=O)n1CCO,-12,3,51*,13,2
COC(=O)C1=C(C)N(Cc2ccc(C(F)(F)F)cc2)C(=NCc2ccc(OC)cc2)NC1c1ccccc1 (stereo not drawn),/,/,25,21,/
CCN(CC)c1ccc2cc(-c3nnc(-c4ccncc4)o3)c(=O)oc2c1,/,/,23,40*,/

# Screens (PubChem)
